Measured values published in ChEMBL document CHEMBL3808278, “Design, Synthesis, and Biological Evaluation of Imidazo[1,5-a]quinoline as Highly Potent Ligands of Central Benzodiazepine Receptors” (J Med Chem, 2016).
Calls of active or inactive are those of the source. The calls are words filed in the database; no cut-off is given here.

Assays:
[1] = test system: Mus musculus; test: Anxiolytic activity in mouse assessed as time spent in light box at 3 mg/kg, po administered 30 mins before test by light-dark box test; format: functional
Summary of the method: (§1)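 Light-dark box in mice measured time in the light compartment. Compounds were given per os 30 min before testing, and diazepam 1 mg kg-1 subcutaneously as reference. Values are mean ± SEM of at least 10 mice, compared with vehicle-treated animals.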

[2] = test system: Mus musculus; test: Antiamnestic activity in mouse assessed as prevention of scopalamine-induced amnesia at 10 mg/kg, po administered 30 mins before test by passive avoidance test; format: functional, organism-based
Summary of the method: (§2)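 Passive avoidance in mice: compounds were given per os 30 min before the test, and scopolamine 1.5 mg kg-1 i.p. immediately after the punishment. Read-out was time recorded during the retention session. Values are mean ± SEM of at least 10 mice, compared with vehicle-treated animals.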

[3] = test system: Mus musculus; test: Antiamnestic activity in scopolamine induced mouse amnesia model assessed as time spent in light box at 3 mg/kg, po administered 30 mins before test by passive avoidance test (reference value: 44.8 +/- 8.1 secs); format: functional; summary of the method: as §2
[4] = species: Rattus norvegicus; test: Inverse agonist activity at central-type benzodiazepine receptor in Sprague-Dawley rat cerebrocortical synaptoneurosomes assessed as decrease in 36Cl- flow after 10 secs by liquid-phase scintillation beta-counting method
[5] = test system: Mus musculus; test: Anxiolytic activity in mouse assessed as time spent in light box at 10 mg/kg, po administered 30 mins before test by light-dark box test; format: functional; summary of the method: as §1
[6] = species: Mus musculus; test: Myorelaxant effect in mouse assessed as effect on motor coordination after 30 mins by rotarad test; format: organism-based; details: in vivo, 0.5 h
Summary of the method: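 Rota-rod test of motor coordination in mice, with compounds given per os 30 min before testing. Values are mean ± SEM of at least 10 mice.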

[7] = species: Bos taurus; test: Selectivity ratio, ratio of Ki for central-type benzodiazepine receptor in bovine cortical membrane to Ki for central-type benzodiazepine receptor in bovine cortical membrane in presence of 50 uM of GABA; format: cell membranes
[8] = test system: Mus musculus; test: Anxiolytic activity in po dosed mouse assessed as increase in time spent in light box administered 30 mins before test by light-dark box test; format: functional, organism-based; summary of the method: as §1
[9] = test system: Mus musculus; test: Neurotoxicity in mouse assessed as effect on neurological and muscular abilities at 10 mg/kg, po after 30 mins by Hole-Board test; format: toxicity, organism-based; details: in vivo, 0.5 h
Summary of the method: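 Hole-board test 30 min after oral dosing at 10 mg kg-1 counted movements (motor activity) and head inspections (exploratory activity). Values are mean ± SEM of at least 10 mice, compared with vehicle controls.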

[10] = Displacement of [3H]-flumazenil from central-type benzodiazepine receptor in bovine cortical membrane after 90 mins by liquid-phase scintillation beta-counting method; format: cell membranes, Bos taurus
Summary of the method: (§3)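 Competition binding against radiolabelled antagonist [3H]flumazenil in cortical membranes (bovine; human where listed); Ki reported as mean ± SEM of three independent determinations.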

[11] = species: Bos taurus; test: Displacement of [3H]-flumazenil from central-type benzodiazepine receptor in bovine cortical membrane at 1000 nM after 90 mins by liquid-phase scintillation beta-counting method; format: cell membranes; summary of the method: as §3
[12] = test system: Mus musculus; test: Anxiolytic activity in mouse assessed as increase in time spent in light box at 1 mg/kg, po administered 30 mins before test by light-dark box test; format: functional, organism-based; summary of the method: as §1
[13] = test system: Mus musculus; test: Antiamnestic activity in scopolamine induced mouse amnesia model assessed as time of retention session in light box at 30 mg/kg, po administered 30 mins before test by passive avoidance test (reference value: 44.8 +/- 8.1 secs); format: functional; summary of the method: as §2
[14] = species: Rattus norvegicus; test: Antagonist activity at central-type benzodiazepine receptor in Sprague-Dawley rat cerebrocortical synaptoneurosomes assessed as decrease in 36Cl- flow after 10 secs by liquid-phase scintillation beta-counting method
[15] = test system: Mus musculus; test: Anxiolytic activity against mouse assessed as increase in time spent in light box at 10 mg/kg, po administered 30 mins before test by light-dark box test; format: functional, organism-based; summary of the method: as §1
[16] = test system: Mus musculus; test: Anxiolytic activity in mouse assessed as time spent in light box at 30 mg/kg, po administered 30 mins before test by light-dark box test; format: functional; summary of the method: as §1
[17] = test system: Mus musculus; test: Anxiolytic activity in mouse assessed as increase in time spent in light box at 1 mg/kg, sc administered 30 mins before test by light-dark box test; format: functional, organism-based
Summary of the method: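 Mice, light-dark box test for anxiolytic effect; agent given subcutaneously (1 mg kg-1) 30 min before testing; time in light box recorded; mean ± SEM of at least 10 mice; significance vs vehicle-treated mice.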

[18] = test system: Brain; test: Neuroprotective activity against oxygen-glucose deprivation and reoxygenation-induced injury in Sprague-Dawley rat brain cortical slices assessed as maximum recovery in LDH release at 5 uM treated during 90 mins of reperfusion phase measured after 90 mins by spetrophotometric method; format: functional
Summary of the method: (§4)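 Rat brain cortical slices in ACSF underwent 30 min oxygen/glucose deprivation, then 90 min reoxygenated ACSF (reperfusion). Controls were kept 120 min in ACSF. Compounds (0.1–100 µM) were added only during reperfusion, and LDH release was measured. Data are means ± SEM of at least 4 experiments, analysed by ANOVA with Dunnett post test. The effective concentration is that giving the largest reduction, and recovery is the % reversion at that concentration.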

[19] = test system: Brain; test: Neuroprotective activity against oxygen-glucose deprivation and reoxygenation-induced injury in Sprague-Dawley rat brain cortical slices assessed as maximum recovery in LDH release at 50 uM treated during 90 mins of reperfusion phase measured after 90 mins by spetrophotometric method; format: functional; summary of the method: as §4
[20] = species: Rattus norvegicus; test: Partial agonist activity at central-type benzodiazepine receptor in Sprague-Dawley rat cerebrocortical synaptoneurosomes assessed as increase in 36Cl- influx after 10 secs by liquid-phase scintillation beta-counting method
[21] = test system: Mus musculus; test: Antiamnestic activity in scopalamine-induced mouse amnesia model assessed as time spent in light box at 10 mg/kg, po administered 30 mins before test by passive avoidance test (reference value: 44.8 +/- 8.1 secs); format: functional; summary of the method: as §2
[22] = test system: Mus musculus; test: Antiamnestic activity in scopolamine induced mouse amnesia model assessed as time spent in light box at 1 mg/kg, po administered 30 mins before test by passive avoidance test; format: functional, organism-based; summary of the method: as §2

Structure (SMILES)	Time [1]	Activity [2]	Activity [4]	Time [5]	Activity [6]	Ratio Ki [7]	Activity [9]	Ki [10]	Activity [15]	other results
CCCCN(C)C(=O)c1cc2c(C(=O)OC(C)(C)C)ncn2c2ccccc12	144.8 s	Active	Active	167.2 s	Non-toxic	0.62	Non-toxic	1.8 nM	–	Time [3]: 73.5 s; Activity [8]: Dose-dependent effect
Cc1c(-c2ccccc2)c2ccccc2n2cnc(C(=O)N(C)Cc3ccccc3)c12	–	–	–	–	–	–	–	> 1000 nM	–	inhibition [11]: 19%
Cc1c(C(=O)N(C)Cc2ccccc2)c2ccccc2n2cnc(C(=O)OC(C)(C)C)c12	–	inactive	–	–	Non-toxic	1	Non-toxic	2.6 nM	inactive	Activity [12]: inactive; Time [13]: <=77.9 s; Antagonist activity [14]: Active; Time [16]: <=139.2 s
CN1C(=O)CN=C(c2ccccc2)c2cc(Cl)ccc21 [DIAZEPAM]	–	–	–	–	–	–	–	–	–	Activity [17]: Active; Activity [18]: 55.9%
CCCN(CCC)C(=O)c1c(C)c2c(C(=O)OCC)ncn2c2ccccc12	153.4 s	Active	–	–	Non-toxic	1.3	Non-toxic	1.5 nM	Active	Activity [19]: 44%; Activity [20]: Active
CCCN(CCC)C(=O)c1cc2c(C(=O)OCC)ncn2c2ccc(F)cc12	–	Active	Active	181.4 s	Non-toxic	0.8	Non-toxic	0.44 nM	–	Time [21]: 99.6 s; Activity [22]: Active
